Assay outcomes as filed in PubChem.
Most compounds without a hit are left out; they make up all but 1.6% or so of the library.
core dimer inh – blocks dimerization of HCV core protein | TR-FRET GST/Flag-core106 dimerization, 1536-well | inhibition, % at 5 µM | 300,000 compounds, 0.33% hits | AID 1899;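 active = inhibition above the mean of all tested compounds plus 3 SD, set per screening campaign, cut at about 45% in these data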
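Material: Tagged HCV core106 pair (GST and Flag) | Amount: GST-core106 13.5 nM, Flag-core106 17 nM | Medium: KF-containing HEPES buffer, pH 7.45, DTT, CHAPS, BSA | Reagent: Eu donor and XL665 acceptor anti-tag antibodies | Schedule: 4 h at 22.5 °C | Technique: Time-resolved FRET, ex 340 nm, em 617 and 671 nm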
IMP-1 inh – blocks Pseudomonas aeruginosa IMP-1 metallo-beta-lactamase; 290,000 compounds, 0.45% hits; inhibition, % at 5.6 µM; purified IMP-1, nitrocefin hydrolysis, epi-absorbance fluorescence; AID 1556;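 active = inhibition above the mean plus 3 SD of all compounds in the same screening run, cut at about 4.5% in these data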
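System: Purified recombinant IMP-1 metallo-beta-lactamase enzyme | Measured by: Fluorescence quenching readout, ex 480/em 530 nm | Replication: Singlicate | Incubation: 15 min preincubation plus 25 min reaction at 25 °C | Evaluation: Percent inhibition from optical density relative to buffer-blank wells | Benchmarks: DMSO with and without IMP-1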
VIM-2 inhibitor – inhibitors of Pseudomonas aeruginosa VIM-2 metallo-beta-lactamase | purified VIM-2, nitrocefin hydrolysis, epi-absorbance fluorescence | AID 1527 | 290,000 compounds, 0.89% hits | inhibition, % at 5.6 µM;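 active = inhibition above the mean of all tested compounds plus 3 SD, cutoff set per screening run, cut at about 7.5% in these data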;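 also: red hydrolysis product quenches plate fluorescence so inhibitors raise well fluorescence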
FID counter – fluorescent intercalator displacement, NS3 helicase counter-screen; DNA fluorescent intercalator displacement, fluorescence; inhibition, % at 7.9 µM; 290,000 compounds, 0.17% hits; AID 1845; in the data active = inhibition above about 37%;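 also: higher means more ethidium bromide displaced from hairpin DNA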
Of the large screens only hits and unclear results are named; the others gave an inactive call.

CC1CCC2(CC1)NC(=O)N(CC(=O)Nc1sc3c(c1C(N)=O)CCC3)C2=O (configuration not stated)	core dimer inh 52
CN(C)S(=O)(=O)N(CC(=O)N1CCOCC1)c1ccccc1	none
COc1ccc(OC)c(S(=O)(=O)N(C)CC(=O)N2CCN(c3ccccc3F)CC2)c1	IMP-1 inh 17
Cc1ccc(Nc2nc(-c3ccc(S(=O)(=O)N4CCOCC4)cc3)cs2)cc1Cl	none
CCn1c(=S)sc2c(=O)n(CC(=O)Nc3cccc(Cl)c3)c(C)nc21	none
CCCc1cc(NCCCCO)n2c(nc3ccccc32)c1C#N	none
COc1ccccc1NC(=O)Nc1ccc2c(c1)CCC2	none
COc1ccc(C2CC(c3ccccc3)=NN2c2ccc(/C=N/NC(=O)c3ccncc3)cc2)cc1 (configuration not stated)	core dimer inh 48
CCc1nnc(NS(=O)(=O)c2ccc(NC(=O)OC)cc2)s1	none
Cn1nnnc1SCc1cccc(CSc2nnnn2C)n1	IMP-1 inh 5.3
COc1cccc(-c2c(NC(=O)c3ccco3)oc3ccccc3c2=O)c1	none
O=C1C(NS(=O)(=O)c2ccc(Cl)cc2)=C(N2CCCCC2)C(=O)c2ccccc21	VIM-2 inhibitor 9.3
Cc1c(OCC(=O)NC(Cc2ccc(Cl)cc2)C(=O)O)ccc2c3c(c(=O)oc12)CCCC3 (configuration not stated)	none
CC(C)C(=O)N1CCN(c2ccccc2NC(=O)COc2ccccc2)CC1	none
O=C1c2ccccc2S(=O)(=O)N1Cc1nnc(-c2ccccc2Br)o1	none (no result: core dimer inh)
S=c1[nH]nc(-c2ccncc2)n1CC1CCCO1 (configuration not stated)	VIM-2 inhibitor 11.3
O=C(O)c1cccc(N2C(=O)c3cccc(Oc4ccc(Cl)cc4)c3C2=O)c1	IMP-1 inh 20
CN1CCN(CC(=O)n2c3c(c4ccccc42)CCCC3)CC1	VIM-2 inhibitor 9.9
C#CCOCCOCCOCCNc1nc(N2CCN(C(=O)[C@H]([C@@H](C)CC)n3cc(CCCN=C(N)N)nn3)CC2)nc(N2CCN(C(=O)[C@H]([C@@H](C)CC)n3cc(CCCN=C(N)N)nn3)CC2)n1	FID counter 43 (no result: core dimer inh)
CCOC(=O)c1cnc(-n2nc(C)cc2C)nc1Nc1ccc(C)cc1	none (no result: core dimer inh)
O=c1[nH]nc(Sc2ncnc3sccc23)n1CCc1ccccc1	VIM-2 inhibitor 9.7
COc1ccc(C2C(C#N)=C3NC(=O)c4c(sc5c4CCCCC5)N3C3=C2C(=O)CC(C)(C)C3)cc1 (configuration not stated)	core dimer inh 46
COc1cc(/C=C2/C(=O)c3cccc([N+](=O)[O-])c3C2=O)c(Br)cc1O	none
Cc1ccc(CSc2cc(C)[nH]c(=O)n2)cc1	core dimer inh 53
Cc1c(CC(Cl)(Cl)Cl)c2c(n1O)CC(C)(C)CC2=O	none
Cc1ccc(C2=NN(C(=O)CCCC(=O)O)C(c3ccco3)C2)cc1 (configuration not stated)	none
CC(=O)c1cccc(NC(=O)c2ccc3ccccc3c2)c1	none
CCOC(=O)C1CCN(C(=O)Nc2ccc(NC(=O)C3CCN(C(=O)OCC)CC3)cc2)CC1	none
CCCCn1c2ccc(F)cc2c2nnc(SCCN3CCOCC3)nc21	none (no result: core dimer inh)
CN(Cc1nc2ccccc2c(=O)[nH]1)Cc1nc2ccsc2c(=O)[nH]1	none
O=C1/C(=C/c2cccs2)CCC/C1=C\c1cccs1	IMP-1 inh 5.6
C=CCn1c(SCC(=O)NCCCC)nc2scc(-c3ccco3)c2c1=O	IMP-1 inh 7.9
Cc1cc([N+](=O)[O-])cc([N+](=O)[O-])c1NCC(C)C	none
NC(=O)c1sc2nc(-c3ccco3)ccc2c1N	VIM-2 inhibitor 11.4
Cc1cc(N2CC(C)OC(C)C2)nc(C(C)C)n1 (configuration not stated)	none
Cc1nc(=O)c(-c2ccccc2)c(C)n1-c1ccccc1C(=O)O	none
CCC(=O)Nc1nc2ccc(NC(C)=O)cc2s1	IMP-1 inh 6.2
Oc1c(Br)cc(Br)cc1C=Nc1ccc2[nH]ncc2c1	none
N#C[C@@H]1[C@@H]2C(=O)N(c3ccc4c(c3)OCCO4)C(=O)[C@@H]2C2c3ccccc3C=CN21 (some centres not stated)	core dimer inh 52
CCN1CCN(CC(=O)Nc2ccccc2)C(=O)C1=O	IMP-1 inh 4.6
COc1ccc2nc(/C(C#N)=C\c3ccc(Oc4ccc([N+](=O)[O-])cn4)cc3)[nH]c2c1	core dimer inh 58
COc1cccc2c1C(=O)c1c(O)c3c(c(O)c1C2=O)C[C@@](O)(C(=O)CO)C[C@@H]3O[C@H]1C[C@H](N)[C@H](O)[C@H](C)O1	IMP-1 inh 5.7, VIM-2 inhibitor 24, FID counter 59
Cc1ccc(S(=O)(=O)/C(C#N)=C/c2c(N3CCN(C)CC3)nc3c(C)cccn3c2=O)cc1	none
O=c1c(C=NCCCO)c(-c2ccccc2)[nH]n1-c1nc2ccccc2s1	none
Cc1ccc(C(=O)N/C(=C\c2ccco2)C(=O)NCCCn2ccnc2)cc1	IMP-1 inh 8.8
COc1cc(CNCCc2c[nH]c3ccccc23)ccc1OCc1ccccc1F	none
CCC(=O)N/N=C/c1ccc(-c2ccc([N+](=O)[O-])cc2)o1	none
CCOC(=O)N1CCN(C2=C(NS(=O)(=O)c3ccccc3)C(=O)c3ccccc3C2=O)CC1	VIM-2 inhibitor 9.4
Cc1ccc(Nc2cc(C)nc3ccc(C)cc23)cc1	VIM-2 inhibitor 10.0
COc1ccc(Cl)cc1Nc1nc(C)nc2c1nnn2Cc1ccccc1	none
CCCc1cnc(NCCNCC(O)COc2ccc(Cl)c(Cl)c2)nc1 (configuration not stated)	FID counter 40
O=C(O)c1cc(N/N=C/c2cccc3ccccc23)ccc1Cl	none
CSc1ccccc1NC(=O)c1cc(-c2cccnc2)nc2ccc(Br)cc12	IMP-1 inh 6.3
CN(C)c1ccc(O)c2c1CC1CC3C(N(C)C)C(=O)C(C(N)=O)=C(O)[C@@]3(O)C(=O)C1=C2O (some centres not stated)	none (no result: IMP-1 inh, VIM-2 inhibitor, FID counter)
O=C(Nc1cc([N+](=O)[O-])ccc1O)c1cccc(C(=O)Nc2cc([N+](=O)[O-])ccc2O)c1	IMP-1 inh 26
COc1ccc(C(=O)C[n+]2cccc3cc(OC)ccc32)cc1	none
NC1=NC[C@H](Cc2ccc(O)cc2)N1CC1CCCCC1	none (no result: IMP-1 inh, VIM-2 inhibitor, FID counter)
CN1C(=O)C(C)(C)c2cc(S(=O)(=O)NCC(=O)NCc3ccccc3)ccc21	none
CCCCC(=O)N/N=C/c1ccc(-c2ccc([N+](=O)[O-])cc2)o1	none
Cn1c2ccc(F)cc2c2nnc(SCC(=O)Nc3cccc(O)c3)nc21	VIM-2 inhibitor 8.8
Cc1cc(-c2csc(NC(=O)c3ccc(=O)[nH]c3)n2)c(C)n1Cc1ccco1	core dimer inh 48.8
CCOC(=O)C1=C(C)N=c2s/c(=C/c3ccco3)c(=O)n2C1c1cccc(OC)c1 (configuration not stated)	core dimer inh 48.0
O=C(O)CCC(=O)N1N=C(c2ccco2)CC1c1cccs1 (configuration not stated)	none
COC(=O)CN(c1ccccn1)S(=O)(=O)c1ccccc1	none
CCN(CC)CCNC(=O)CSc1c2c(nc3cc(Cl)ccc13)CCCC2	VIM-2 inhibitor 8.4
